Results of several laboratories.
Lines come from different studies, so protocols differ. pIC50: −log10 of the molar value.
LDHA: L-lactate dehydrogenase A chain (LDHA, Homo sapiens, UniProt P00338)
PRMT3: Protein arginine N-methyltransferase 3 (PRMT3, Homo sapiens, UniProt O60678)

| SMILES | target | read-out | mode | technique | pH | pIC50 |
| --- | --- | --- | --- | --- | --- | --- |
| CCn1ncc2c1-c1cnc(N)c(c1)O[C@H](C)c1cc(F)ccc1-c1nn(C)nc1C2 | High affinity nerve growth factor receptor (NTRK1, Homo sapiens, UniProt P04629) | enzyme activity | inhibitor | radiometric | – | 6.84 |
| COc1cc(-c2cc(=O)c3c(O)c(OC)c(O[C@@H]4O[C@H](CO)[C@@H](O)[C@H](O)[C@H]4O)cc3o2)ccc1O | LDHA | enzyme activity | inhibitor | – | pH 7.4 | 3.82 |
| Nc1ncnc2c1ncn2[C@@H]1O[C@H](CSCCNC(=O)NCc2ccccc2)[C@@H](O)[C@H]1O | Protein arginine N-methyltransferase 5 (PRMT5, Homo sapiens, UniProt O14744) | enzyme activity | inhibitor | radiometric | – | > 5.62 |
| CC1(C)C(/C=C/C=C2/N(CCCc3ccccc3)c3ccc4ccccc4c3C2(C)C)=[N+](CCCc2ccccc2)c2ccc3ccccc3c21 | PRMT3 | enzyme activity | inhibitor | radiometric | – | 6.14 |
| Cc1c(C)c2c(c(C)c1O)CCC(C)(COc1ccc(CC3SC(=O)NC3=O)cc1)O2 (stereo not shown) | Peroxisome proliferator-activated receptor delta (PPARD, Homo sapiens, UniProt Q03181) | enzyme activity | inhibitor | – | – | 4.34 |
| Cc1nc2ccc(NC(=O)CCNC(=O)CCCc3ccc(CC(C(=O)O)C(=O)O)cc3)cc2s1 | LDHA | enzyme activity | inhibitor | – | – | 5.92 |
| O=C(Cc1cccs1)N[C@@H]1C(=O)N2C(C(=O)[O-])=C(C[n+]3ccccc3)CS[C@H]12 | Rhomboid protease AarA (Providencia stuartii, UniProt P46116) | enzyme activity | inhibitor | fluorescence | – | 4.74 |
| COc1cc2c(OC)nc3c4cc5c(cc4cc(OCCCN4CCC(N6CCCCC6)CC4)c3c2cc1OC)OCO5 | Tyrosyl-DNA phosphodiesterase 1 (TDP1, Homo sapiens, UniProt Q9NUW8) | enzyme activity | inhibitor | – | – | 4.96 |
| CC1=C[C@@]2(C[C@H](C)[C@H]3CC=C(CO)C(=O)[C@@H]3O2)OC1=O | Tyrosine-protein phosphatase non-receptor type 1 (PTPN1, Homo sapiens, UniProt P18031) | enzyme activity | inhibitor | – | – | 4.39 |
| CCS(=O)(=O)N1CC(CC#N)(n2cc(-c3ncnc4[nH]ccc34)cn2)C1 | Solute carrier family 22 member 6 (SLC22A6, Homo sapiens, UniProt Q4U2R8) | transporter uptake | inhibitor | – | – | < 4.00 |
| CSc1ccc(/C=C2/C(C)=C(CC(=O)O)c3cc(F)ccc32)cc1 | Cone cGMP-specific 3',5'-cyclic phosphodiesterase subunit alpha' (PDE6C, Homo sapiens, UniProt P51160) | enzyme activity | inhibitor | – | – | < 4.00 |
| CN1C(=O)c2c(nn(Cc3ccc(-c4cccc(F)n4)cc3)c2Nc2ccccc2)N2C1=N[C@@H]1CCC[C@@H]12 | High affinity 3',5'-cyclic-AMP phosphodiesterase 7A (PDE7A, Homo sapiens, UniProt Q13946) | enzyme activity | inhibitor | – | – | < 7.00 |
| C#Cc1ccc(C(=O)C2=C(C)C(=O)c3ccccc3C2=O)cc1 | Glutathione reductase, mitochondrial (GSR, Homo sapiens, UniProt P00390) | enzyme activity | inhibitor | – | pH 6.9 | 6.22 |
| COc1cccc(OC)c1OCCNCC1COc2ccccc2O1 (stereo not shown) | Alpha-1A adrenergic receptor (ADRA1A, Homo sapiens, UniProt P35348) | ligand displacement | – | radioligand | – | 9.44 |
| N=C(NCCCSC[C@H]1O[C@@H](n2cnc3c(NCCCc4ccccc4)ncnc32)[C@H](O)[C@@H]1O)NCC1CCCCC1 | PRMT3 | enzyme activity | inhibitor | fluorescence | – | < 4.00 |
| O=C(/C=C/c1ccc(O)cc1)c1ccc(O)cc1O | Amine oxidase [flavin-containing] A (MAOA, Homo sapiens, UniProt P21397) | enzyme activity | inhibitor | – | – | 4.64 |
| Nc1ncnc2c1ncn2[C@@H]1O[C@H](CSCCNC(=O)NC2CCCCC2)[C@@H](O)[C@H]1O | PRMT3 | enzyme activity | inhibitor | fluorescence | – | < 4.00 |
| CNC(=O)c1cc2c(Oc3ccc(NC(=O)C4(C(=O)Nc5ccc(F)cc5)CC4)cc3)ccnc2cc1OC | Homeodomain-interacting protein kinase 4 (HIPK4, Homo sapiens, UniProt Q8NE63) | enzyme activity | inhibitor | radiometric | – | 8.52 |
| Fc1ccc(CN(CC(F)(F)F)C2CCN(CCCc3c[nH]c4ccc(Cn5cncn5)cc34)CC2)cc1 | Voltage-dependent T-type calcium channel subunit alpha-1I (CACNA1I, Homo sapiens, UniProt Q9P0X4) | ion current | – | patch clamp | – | 9.15 |
